The text below walks through data of publication PMC5896666 (Drug Design, Development and Therapy, 2018).

One series has as its system caspase-9. In words: Caspase-9 activity measurement in cell lysates. Format: cell-based, human. The settings on record: EJ cells, 1.0 μM, 24 h, vs control and TAT-treated cells. The essentials: (§1)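 EJ cells treated for 24 h with 1.0 μM test compound. Lysates were mixed with buffer containing pNA substrate added at 2 mM: Ac-DEVD-pNA for caspase-3, Ac-LEHD-pNA for caspase-9. Incubated 4 h at 37 °C in the dark, then absorbance read at 405 nm. Activity given as ratio of treated to untreated control cells.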

A further series relates to Bcl-2. The experiment in a line: Western blotting analysis of Bcl-2. Format: cell-based, human. To be noted: EJ cells, 1.0 μM, 24 h. The essentials:
(§2)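 EJ cells received 1.0 μM test compound for 24 h, with or without 2 h pretreatment with 5 mM NAC. Lysed in RIPA with protease inhibitor; 30 μg protein (BCA) run on 10–12% SDS-PAGE and moved to PVDF. Blocked 30 min at room temperature in TBS, 0.1% Triton X-100, 5% milk. Primary antibody overnight at 4 °C, HRP secondary 1 h, ECL detection. GAPDH loading control.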

In series [1] the test system is ROS production in EJ cells. In words: Intracellular reactive oxygen species detection. To be noted: 1.0 μM, 24 h, DCFH-DA, fluorescence microplate reader. Format: cell-based, human. In short, it runs like this:
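EJ cells, with or without 2 h pretreatment with 5 mM NAC, were given 1.0 μM test compound for 24 h. After PBS washes, loaded with 10 μM DCFH-DA for 30 min at 37 °C and washed again. Imaged by fluorescence microscopy and quantified on a plate reader (ex 485/em 520 nm). Values given as percent of control.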

For the next series, the system named is Bax. The experiment in a line: Western blotting analysis of Bax. Format: cell-based, human. The settings on record: EJ cells, 1.0 μM, 24 h. In short, it runs like this:
as §2
Background: Immunoblotting shows a protein as a band on a membrane.

Series [2] has as its system EJ cells. In words: EdU incorporation assay. Format: cell-based, human. The settings on record: 1.0 μM, 24 h, then 50 μM EdU 4 h. The essentials: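 EJ cells at 5×10^3 per well treated 24 h with 1.0 μM test compound, washed, then labelled with 50 μM EdU for 4 h at 37 °C in the dark. Fixed in 4% formaldehyde 15 min at room temperature, permeabilised in 0.5% Triton X-100 20 min. Apollo cocktail 30 min, Hoechst 33342 30 min, fluorescence microscopy. Mean ± SD of triplicates.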

The test system of series [3] is EJ cells. The experiment in a line: AO/EB dual staining, morphological assessment of apoptotic cells. The settings on record: 1.0 μM, 24 h, mean ± SD. Format: cell-based, human. The essentials: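 EJ cells (RPMI 1640, 10% FBS, 37 °C, 5% CO2) exposed to 1.0 μM test compound for 24 h, then trypsinised, pelleted and PBS-washed. Stained with 100 μg/mL AO and 100 μg/mL EB for 10 min at 4 °C in the dark. Scored by fluorescence microscopy for nuclear condensation and shrinkage. Apoptotic rate = apoptotic cells/total counted. Mean ± SD of triplicates.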

Series [4] relates to human bladder cancer EJ cell line. In words: Cell viability MTT assay. Format: cell-based. In short, it runs like this:
(§3)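 Cells seeded at 5×10^3 per well: EJ in RPMI 1640, SV-HUC-1 in F-12K, both with 10% FBS. Test compound came from 25 mmol/L DMSO stock diluted in serum-free medium or PBS. Series run at graded concentrations for 24 h, or at 1.0 μM over varying times. MTT added for 4 h at 37 °C, formazan dissolved in DMSO, A570 read. Viability relative to untreated (100%); ≥3 repeats.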

Series [5] concerns EJ cells. In words: Annexin V-FITC/PI staining flow cytometry of apoptosis. Format: cell-based, human. To be noted: for Percentage of apoptotic cells (Annexin V-FITC/PI flow cytometry) / Effect of caspase inhibitors on induced apoptosis: 1.0 μM, 24 h; for Percentage of apoptotic cells (Annexin V-FITC/PI flow cytometry): mean ± SD; for Effect of caspase inhibitors on induced apoptosis: with 20 μM Z-LEHD-FMK or z-DEVD-fmk (Ac-DEVD-CHO). The essentials: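 EJ cells were seeded at 1×10^6 per well, left overnight, then given 1.0 μM test compound for 24 h. Some wells also received 20 μM caspase-3 (Ac-DEVD-CHO) or caspase-9 (Z-LEHD-FMK) inhibitor, or a 2 h pretreatment with 5 mM NAC. Harvested cells were stained with Annexin V-FITC/PI and read by flow cytometry for percent apoptotic cells. Mean ± SD of triplicates.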
(In general: Flow cytometry measures light scatter and fluorescence of single cells or particles in a stream.)

The test system of the next series is caspase-3. The experiment in a line: Caspase-3 activity measurement in cell lysates. Format: cell-based, human. To be noted: EJ cells, 1.0 μM, 24 h, vs control and TAT-treated cells. The essentials:
as §1

Series [6] concerns EJ cells. In words: Colony-formation assay. The settings on record: 1.0 μM, 24 h, then 10 days growth. Format: cell-based, human. The essentials:
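EJ cells at 1×10^6 per well given 1.0 μM test compound for 24 h. Harvested and replated at 5×10^2 cells per well in fresh 10% FBS medium, then grown 10 days. Colonies fixed, stained with 1% crystal violet in 10% methanol and counted blinded under a microscope. Mean ± SD of triplicates.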

In series [7] the test system is human immortalized uroepithelium cell line SV-HUC-1. In words: Cell viability MTT assay. Format: cell-based. To be noted: SV-HUC-1 normal uroepithelium cells. The essentials:
as §3
For orientation: Tetrazolium dyes change colour on reduction, which living cells bring about.

Series [8] can be described thus: Equilibrium solubility assay. Format: physicochemical. The settings on record: shake-flask, distilled water pH 7.0, 37°C, UV spectrophotometry; stayed at this level for 6-24 h.

In the case of `CC(C)=CCC[C@]1(C)C=Cc2c(O)c3c(c(CC=C(C)C)c2O1)O[C@]12C(=C[C@@H]4C[C@H]1C(C)(C)O[C@@]2(C/C=C(/C)C(=O)O)C4=O)C3=O` [GA, Gambogic acid], the Caspase-9 activity result in the series with caspase-9 is “increased”. Besides, in the series on Bcl-2, the Bcl-2 protein level result was “not affected”. For the same compound, the ROS production result in [1] is “substantially increased”. In addition, the Bax expression level entry in the series with Bax is “upregulated”. Also, the “Number of EdU+ cells” value in the series with EJ cells [2] is given as “significantly reduced”. The “Percentage of apoptotic cells (AO/EB)” value in the series with EJ cells [3] was 19.18%±4.35%. The “Concentration inducing clear cytotoxic effects” value in series [4] (EJ cells, MTT) is 1.0 µM. Besides, in series [4] (Homo sapiens, EJ, 24 h, read-out: 50% inhibitory concentration (IC50)), the IC50 was determined as 4.95 µM. Also, in the series with EJ cells [5], the “Percentage of apoptotic cells (Annexin V-FITC/PI flow cytometry)” value was 21.3%±2.27% and the “Effect of caspase inhibitors on induced apoptosis” value was “completely suppressed”. Also, the Caspase-3 activity result with caspase-3 is recorded as “increased”. Also, the Colony growth entry with EJ cells [6] is recorded as “significantly decreased”. For the same compound, the “Effect on cell viability” value in series [7] was “nearly unaffected”.

For the compound `CC(=O)N[C@@H](CS)C(=O)O` [NAC, N-acetyl-L-cysteine], the “Effect on apoptosis, NAC treatment alone” value with EJ cells [5] (5 mM NAC in the absence of GA and GA-TAT) is recorded as “did not significantly affect apoptosis”.

On to `CC(C)=CCC[C@]1(C)C=Cc2c(O)c3c(c(CC=C(C)C)c2O1)O[C@]12C(=C[C@@H]4C[C@H]1C(C)(C)O[C@@]2(C/C=C(/C)C(=O)N[C@@H](CS)C(=O)N[C@@H](Cc1ccc(O)cc1)C(=O)NCC(=O)N[C@@H](CCCNC(=N)N)C(=O)N[C@@H](CCCCN)C(=O)N[C@@H](CCCCN)C(=O)N[C@@H](CCCNC(=N)N)C(=O)N[C@@H](CCCNC(=N)N)C(=O)N[C@@H](CCC(N)=O)C(=O)N[C@@H](CCCNC(=N)N)C(=O)N[C@@H](CCCNC(=N)N)C(=O)N[C@@H](CCCNC(=N)N)C(=O)O)C4=O)C3=O` [GA-TAT], for which the Caspase-9 activity entry with caspase-9 was “further enhanced”. Moreover, in the series on Bcl-2, the Bcl-2 protein level result is on record as “downregulated”. For the same compound, the ROS production entry in series [1] is on record as “significantly higher”. In addition, the “Stirring time at which solubility reached its peak” value in [8] came out at 4 h. In the series on Bax, the Bax expression level entry is listed as “upregulated”. For the same compound, the “Number of EdU+ cells” value with EJ cells [2] is “markedly less”. Also, the “Percentage of apoptotic cells (AO/EB)” value with EJ cells [3] is reported as 42.15%±5.23%. Further, in the series with EJ cells [5], the “Percentage of apoptotic cells (Annexin V-FITC/PI flow cytometry)” value is 46.4%±4.86% and the “Effect of caspase inhibitors on induced apoptosis” value is “partially inhibited”. In addition, in the series with caspase-3, the Caspase-3 activity entry is listed as “further enhanced”. Besides, the Colony growth entry in the series on EJ cells [6] is on record as “further reduced”. In addition, the “Effect on cell viability” value in series [7] was “nearly unaffected”.
